ChEMBL document CHEMBL1143371, “2-Aminoimidazoles inhibitors of TGF-beta receptor 1” (Bioorg Med Chem Lett, 2009)

What was measured:
TGF-beta receptor type-1 [1] = molecular target: T1, TGF-beta receptor type-1 (Homo sapiens, UniProt P36897); assay: Inhibition of TGFBR1 transfected in human HepG2 cells after 24 hrs by plasminogen activator inhibitor-luciferase reporter gene assay; assay type: cell-based
T1 sequence (P36897 whole entry): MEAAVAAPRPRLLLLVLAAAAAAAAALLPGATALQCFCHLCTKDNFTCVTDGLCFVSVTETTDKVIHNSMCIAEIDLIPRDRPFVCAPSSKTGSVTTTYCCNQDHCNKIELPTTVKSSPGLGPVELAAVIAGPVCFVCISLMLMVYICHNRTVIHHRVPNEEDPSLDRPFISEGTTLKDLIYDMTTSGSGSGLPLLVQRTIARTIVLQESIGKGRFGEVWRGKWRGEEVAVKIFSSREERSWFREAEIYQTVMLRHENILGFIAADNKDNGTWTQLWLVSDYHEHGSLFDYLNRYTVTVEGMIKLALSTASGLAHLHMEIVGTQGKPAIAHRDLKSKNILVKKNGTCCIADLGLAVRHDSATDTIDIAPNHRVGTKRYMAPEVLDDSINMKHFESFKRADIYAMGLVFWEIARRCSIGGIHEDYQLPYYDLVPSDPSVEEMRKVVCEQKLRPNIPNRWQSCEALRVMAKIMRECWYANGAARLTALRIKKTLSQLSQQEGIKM

TGF-beta receptor type-1 [2] = molecular target: T1, TGF-beta receptor type-1; assay: Binding affinity to human TGFBR1
[3] = molecular target: Mitogen-activated protein kinase 14 (Homo sapiens, UniProt Q16539); assay: Inhibition of p38alpha
Sequence of Mitogen-activated protein kinase 14 (Q16539 whole entry): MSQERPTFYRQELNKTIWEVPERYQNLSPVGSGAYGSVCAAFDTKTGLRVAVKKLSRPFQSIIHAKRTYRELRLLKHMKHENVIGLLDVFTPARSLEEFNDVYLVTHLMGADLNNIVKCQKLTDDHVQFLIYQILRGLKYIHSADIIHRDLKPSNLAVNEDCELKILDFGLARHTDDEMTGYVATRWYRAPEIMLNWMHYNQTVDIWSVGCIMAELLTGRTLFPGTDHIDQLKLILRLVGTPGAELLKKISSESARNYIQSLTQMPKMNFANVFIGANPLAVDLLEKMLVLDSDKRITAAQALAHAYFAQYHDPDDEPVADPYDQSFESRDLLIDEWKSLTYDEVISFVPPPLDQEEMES

[4] = Bioavailability in iv and po dosed Sprague-Dawley rat; assay type: ADME, organism-based; details: in vivo
Outline: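 Fasted male Sprague–Dawley rats were dosed iv and po. […] Depending on the compound, the vehicle was 20% captisol or NMP/H₂O (1/1).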

[5] = Half life in iv dosed Sprague-Dawley rat; assay type: ADME, organism-based; details: in vivo
Outline: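 Half-life was measured in fasted male Sprague–Dawley rats and is the mean of 4 iv experiments. Depending on the compound, the vehicle was 20% captisol or NMP/H₂O (1/1).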

Row | Compound | EC50 (TGF-beta receptor type-1 [1]) [nM] | Ki (TGF-beta receptor type-1 [2]) [nM] | EC50 [3] [nM] | IC50 (TGF-beta receptor type-1 [1]) [nM] | bioavailability [4] [%] | half-life [5] [h] | IC50 [3] [nM]
1 | CCC(=O)Nc1nc(-c2ccc(F)c(C)n2)c(-c2ccc3nccnc3c2)[nH]1 | 156 | 8.8 | 13500 | – | – | – | –
2 | Cc1nc(-c2nc(N)[nH]c2-c2ccc3nccnc3c2)ccc1F | – | 0.7 | – | 33.5 | 28 | 0.6 | 12500
3 | COCC(=O)Nc1nc(-c2ccc(F)c(C)n2)c(-c2ccc3nccnc3c2)[nH]1 | 61 | 7.2 | 15000 | – | – | – | –
4 | COCCC(=O)Nc1nc(-c2ccc(F)c(C)n2)c(-c2ccc3nccnc3c2)[nH]1 | 148 | 19 | 14800 | – | 41 | 13.2 | –
5 | Cc1nc(-c2nc(NC(=O)C(C)C)[nH]c2-c2ccc3nccnc3c2)ccc1F | – | > 28000 | – | – | – | – | –
6 | Cc1nc(-c2nc(N3CCN(S(C)(=O)=O)CC3)[nH]c2-c2ccc3ncnn3c2)ccc1F | 414 | 3 | 41200 | – | – | – | –
7 | CC(=O)Nc1nc(-c2ccc(F)c(C)n2)c(-c2ccc3ncnn3c2)[nH]1 | 111 | 2.07 | 28100 | – | – | – | –
8 | Cc1nc(-c2nc(N3CCCCC3)[nH]c2-c2ccc3ncnn3c2)ccc1F | – | 53.2 | – | – | – | – | –
9 | Cc1cccc(-c2nc(N)sc2-c2ccc3nccnc3c2)n1 | 80 | 0.33 | 22000 | – | 87 | 7.4 | –
10 | Cc1nc(-c2nc(N3CCOCC3)[nH]c2-c2ccc3ncnn3c2)ccc1F | 513 | 15 | 46300 | – | 25 | 0.4 | –
11 | CC(=O)N1CCN(c2nc(-c3ccc(F)c(C)n3)c(-c3ccc4ncnn4c3)[nH]2)CC1 | 1220 | 15.2 | 14200 | – | – | – | –
12 | Cc1nc(-c2nc(N3CCN(C)CC3)[nH]c2-c2ccc3ncnn3c2)ccc1F | 344 | 16.4 | 10900 | – | – | – | –
13 | CC(=O)Nc1nc(-c2ccc(F)c(C)n2)c(-c2ccc3nccnc3c2)[nH]1 | 180 | – | 14800 | – | 66 | 7.8 | –
14 | CC(=O)Nc1nc(-c2cccc(C)n2)c(-c2ccc3ncnn3c2)[nH]1 | 165 | 2.95 | 57800 | – | 100 | 7.1 | –
